The entries come from a sample that favours hits as a whole.
A1 apoptosis 2 – compounds inhibiting A1, read as caspase activation; caspase activation, % (test concentration not listed); MEF A1-2A-BIM cells, caspase-Glo luminescence, 3 h; percent of clofoctol response, DMSO zero; 24,000 tested, under 10 active; AID 2465; in the data active means caspase activation above about 5.9%
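Test system – A1-2A-BIM-expressing MEF cells · Input – 2500 cells/well · Medium – RPMI-1640 growth medium with 10% FBS · Compound dosing – 50 nL pinned compound · Timing – 3 h compound exposure at 37 °C · Technique – Caspase-Glo luminescence (DEVD substrate) · Evaluation – Caspase-3/7 activity from luminescence increase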
INS-1E rescue – INS-1E beta cell protection from cytokine death; INS-1E cytokine-induced death, ATP luminescence, 48 h; normalised: neutral wells 0, positive control 100; protection from cytokine-induced ATP loss, % at 10 µM; hit rate 0.1% among 20,000; AID 488910;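 active means mean replicate protection from cytokine-induced ATP loss at least 50% and at least 75% of replicates each reaching 50%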
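Assay system – rat INS-1E insulinoma cell line · Quantity – 8000 cells per well · Buffer or medium – RPMI without phenol red, 5% FBS · Schedule – 48 h co-treatment, 10 min post-lysis read · Technique – luminescent ATP assay (CellTiter-Glo)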
T cruzi intra – blocks T. cruzi growth inside host cells. AID 651903. intracellular Trypanosoma cruzi in host cells, plate reader. hit rate 4.9% among 22,000. activity score (inhibition), % at 5.01 µM; in the data active means activity score above about 55%;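 further: parasites and compound incubated about four days before reading; 0% = median of neutral control wells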
Numbers without * were called inactive.

O=C(N/N=C/Cc1ccccc1)c1ccccn1 was read as A1 apoptosis 2 -2.2, INS-1E rescue 5.0 and T cruzi intra 7.5.
For C[C@H](CO)N1C[C@H](C)[C@@H](CN(C)Cc2ccccc2)Oc2c(NS(C)(=O)=O)cccc2C1=O the results were A1 apoptosis 2 0.4, INS-1E rescue 2.4 and T cruzi intra 59.4*.
For C[C@@H]1CN([C@@H](C)CO)C(=O)c2cc(NC(=O)Nc3ccc(F)cc3)ccc2O[C@@H](C)CCCCO[C@@H]1CN(C)CC1CCCCC1 the results were A1 apoptosis 2 0.8.
COc1ccc(S(=O)(=O)Nc2ccc3c(c2)CC(=O)N([C@H](C)CO)C[C@H](C)[C@H](CN(C)S(=O)(=O)c2ccc(Cl)cc2)O3)cc1 was read as A1 apoptosis 2 -1.4, INS-1E rescue 4.3 and T cruzi intra 23.1.
C[C@H](CO)N1C[C@H](C)[C@H](CN(C)S(=O)(=O)c2ccc(Cl)cc2)Oc2ccc(NS(=O)(=O)c3ccc(Cl)cc3)cc2C1=O was read as A1 apoptosis 2 -0.7 and T cruzi intra 63.6*.
Screening C[C@H](CO)N1C[C@H](C)[C@H](CN(C)Cc2ccc(C(=O)Nc3ccccc3N)cc2)Oc2ccc(NS(=O)(=O)c3ccc(F)cc3)cc2C1=O returned A1 apoptosis 2 -0.2, INS-1E rescue 18.2 and T cruzi intra 62.9*.
For COC(=O)CCCCCCC(=O)N/N=C/c1ccccn1 the results were A1 apoptosis 2 2.2, INS-1E rescue -0.3 and T cruzi intra 8.4.
Screening COc1ccc(S(=O)(=O)Nc2ccc3c(c2)C(=O)N([C@H](C)CO)C[C@H](C)[C@H](CN(C)Cc2ccc(C(=O)Nc4ccccc4N)cc2)OCCCC[C@@H](C)O3)cc1 returned A1 apoptosis 2 -1.4, INS-1E rescue -0.8 and T cruzi intra 46.2.
CC(C)(C)OC(=O)NC1(/C=N/NC(=O)CCCCCCC(=O)Nc2ccccc2O)CCCC1 was read as INS-1E rescue 9.7 and T cruzi intra 6.1.
O=C(NO)c1cccc(C(=O)N/N=C/c2ccccc2[N+](=O)[O-])c1 was read as A1 apoptosis 2 -4.5, INS-1E rescue -7.2 and T cruzi intra -4.3.
COC(=O)CCCCCCC(=O)N/N=C/c1ccc(OC)cc1O was read as A1 apoptosis 2 -0.4, INS-1E rescue 17.5 and T cruzi intra -18.8.
For O=C(O)c1cccc(/C=N/NC(=O)c2ccc(C(=O)NO)cc2)c1 the results were A1 apoptosis 2 -0.3, INS-1E rescue 11.0 and T cruzi intra -6.6.
For C[C@@H]1CN([C@@H](C)CO)C(=O)Cc2cc(NC(=O)Nc3ccc(F)cc3)ccc2O[C@@H]1CN(C)Cc1ccc(C(=O)Nc2ccccc2N)cc1 the results were INS-1E rescue -6.3 and T cruzi intra 63.4*.
For C[C@@H]1CN([C@@H](C)CO)C(=O)c2cccc(NC(=O)c3cnccn3)c2O[C@@H]1CN(C)Cc1ccc(C(=O)Nc2ccccc2N)cc1 the results were INS-1E rescue 35.1 and T cruzi intra 71.9*.
`O=C(CCCCCCC(=O)Nc1ccccc1O)N/N=C/c1cccc(C(=O)O)c1` gave A1 apoptosis 2 0.3, INS-1E rescue -0.8 and T cruzi intra -19.8.
For C[C@H](CO)N1C[C@H](C)[C@H](CN(C)CC2CCCCC2)Oc2ccc(NC(=O)Nc3ccc(F)cc3)cc2CC1=O the results were A1 apoptosis 2 0.3, INS-1E rescue 4.9 and T cruzi intra 41.8.
COC(=O)CCCCCCC(=O)N/N=C/c1ccc(NC(=O)OC(C)(C)C)cc1 was read as INS-1E rescue 12.9 and T cruzi intra -0.1.
Screening C=CCC/C=N/NC(=O)CCCCCCC(=O)Nc1ccccc1O returned A1 apoptosis 2 -1.1, INS-1E rescue 4.5 and T cruzi intra -5.4.
Screening CC(C)NC(=O)N(C)C[C@H]1OCCCC[C@H](C)Oc2ccc(NC(=O)Nc3cccc4ccccc34)cc2C(=O)N([C@H](C)CO)C[C@H]1C returned A1 apoptosis 2 -0.1.
For C[C@@H]1CN([C@@H](C)CO)C(=O)Cc2cc(NC(=O)Cc3cn(C)c4ccccc34)ccc2O[C@@H]1CN(C)Cc1ccc(Cl)c(Cl)c1 the results were INS-1E rescue -45.8 and T cruzi intra 69.0*.
For C[C@@H]1CN([C@H](C)CO)C(=O)c2cccc(NC(=O)c3ccc(-c4nccs4)cc3)c2O[C@H]1CN(C)Cc1ccc(-c2ccccc2)cc1 the results were INS-1E rescue -3.0 and T cruzi intra 42.9.
COC(=O)CCCCCCC(=O)N/N=C/c1ccc(OCC(N)=O)cc1 was read as A1 apoptosis 2 -0.2, INS-1E rescue 12.5 and T cruzi intra -21.8.
Screening COc1ccc(NC(=O)CN=[N+]=[N-])cc1OC returned A1 apoptosis 2 0.5.
